Measurements from ChEMBL document CHEMBL4480366, “Rationally synthesized coumarin based pyrazolines ameliorate carrageenan induced inflammation through COX-2/pro-inflammatory cytokine inhibition” (Medchemcomm, 2019).
The source made the active and inactive calls. No cut-off for these calls is given here.

What was measured:
[1] = tested on: Erythrocyte; assay: Anti-inflammatory activity in human erythrocytes assessed as inhibition of hypotonicity-induced hemolysis at 10 to 100 ug/ml relative to control; assay type: functional, cell-based
[2] = target: T1, Prostaglandin G/H synthase 1 (Ovis aries, UniProt P05979); assay: Inhibition of ovine COX1 using arachidonic acid as substrate preincubated for 10 mins followed by substrate addition and measured after 2 mins by ELISA
T1 sequence (P05979 whole entry): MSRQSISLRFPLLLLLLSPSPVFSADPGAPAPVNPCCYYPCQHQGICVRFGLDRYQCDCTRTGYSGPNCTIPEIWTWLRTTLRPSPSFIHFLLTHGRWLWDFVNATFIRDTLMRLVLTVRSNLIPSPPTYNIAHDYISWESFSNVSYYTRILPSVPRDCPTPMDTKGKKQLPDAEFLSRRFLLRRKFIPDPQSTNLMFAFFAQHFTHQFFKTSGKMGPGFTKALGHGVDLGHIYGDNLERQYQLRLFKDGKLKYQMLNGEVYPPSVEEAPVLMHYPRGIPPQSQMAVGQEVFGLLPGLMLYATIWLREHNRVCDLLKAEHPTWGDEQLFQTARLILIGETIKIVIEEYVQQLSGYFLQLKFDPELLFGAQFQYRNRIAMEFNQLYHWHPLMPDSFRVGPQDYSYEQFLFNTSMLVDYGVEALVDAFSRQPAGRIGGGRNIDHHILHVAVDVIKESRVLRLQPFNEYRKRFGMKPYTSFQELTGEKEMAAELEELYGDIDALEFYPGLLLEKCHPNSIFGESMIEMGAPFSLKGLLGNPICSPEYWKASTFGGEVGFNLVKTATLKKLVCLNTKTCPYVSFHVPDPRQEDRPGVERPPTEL
Method in brief: (§1)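 The enzyme, heme and test compound (dissolved in DMSO) were preincubated for 10 min at 37 °C in 0.1 M Tris-HCl, pH 8, with 5 mM EDTA and 2 mM phenol. Arachidonic acid was added to 100 µM final. The reaction was stopped after 2 min with 1 M HCl, then reduced with saturated SnCl2 for 5 min at RT. PGF2α was quantified by EIA (18 h RT, Ellman's reagent 60 min, 410 nm).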

[3] = target: T2, Prostaglandin G/H synthase 2 (Ovis aries, UniProt P79208); assay: Inhibition of ovine COX2 using arachidonic acid as substrate preincubated for 10 mins followed by substrate addition and measured after 2 mins by ELISA; method in brief: as §1
T2 sequence (P79208 whole entry): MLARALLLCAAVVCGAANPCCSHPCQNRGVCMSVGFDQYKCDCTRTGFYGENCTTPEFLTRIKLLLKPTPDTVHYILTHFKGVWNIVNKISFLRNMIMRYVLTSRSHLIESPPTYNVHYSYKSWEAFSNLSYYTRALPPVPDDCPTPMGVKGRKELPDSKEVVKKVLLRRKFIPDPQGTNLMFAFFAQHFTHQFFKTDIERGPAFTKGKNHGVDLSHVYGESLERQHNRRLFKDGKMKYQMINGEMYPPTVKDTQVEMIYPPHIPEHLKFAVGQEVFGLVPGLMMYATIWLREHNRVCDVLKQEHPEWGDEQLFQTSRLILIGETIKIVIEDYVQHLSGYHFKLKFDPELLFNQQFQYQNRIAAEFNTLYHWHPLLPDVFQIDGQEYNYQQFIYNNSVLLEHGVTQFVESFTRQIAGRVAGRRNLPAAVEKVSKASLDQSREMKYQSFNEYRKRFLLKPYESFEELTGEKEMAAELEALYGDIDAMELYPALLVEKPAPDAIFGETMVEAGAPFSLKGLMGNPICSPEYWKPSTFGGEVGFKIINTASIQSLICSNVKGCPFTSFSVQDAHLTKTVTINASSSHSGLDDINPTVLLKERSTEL

[4] = tested on: Erythrocyte; assay: Anti-inflammatory activity in human erythrocytes assessed as inhibition of heat-induced hemolysis; assay type: functional, cell-based
[5] = In-vitro anti-inflammatory activity assessed as inhibition of heat-induced albumin (unknown origin) denaturation
[6] = Inhibition of soyabean 5-LOX after 5 mins by spectrophotometric analysis; set-up: species or system Glycine max
[7] = tested on: Rattus norvegicus; assay: Anti-inflammatory activity Wistar rat assessed as inhibition of carrageenan-induced paw edema at 25 to 50 mg/kg pretreated 30 mins prior to carrageenan-induction and measured after 24 hrs by plethysmography; assay type: functional
Method in brief: (§2)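 Male Wistar rats, 4–6 weeks old and weighing 150–200 g, were housed four per cage at 22–24 °C with standard food and water.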

[8] = tested on: Erythrocyte; assay: Anti-inflammatory activity in human erythrocytes assessed as inhibition of heat-induced hemolysis at 100 ug/ml relative to control; assay type: functional
[9] = (§3) Renal toxicity in Wistar rat assessed as effect on kidney at 2000 mg/kg, po administered as as single dose observed continuously during first 4 hrs followed by periodic monitoring for 24 hrs and subsequent observations at once or twice daily for 14 days by hematoxylin and eosin staining-based assay; assay type: organism-based; details: in vivo
[10] = tested on: Erythrocyte; assay: Anti-inflammatory activity in human erythrocytes assessed as inhibition of hypotonicity-induced hemolysis at 50 ug/ml relative to control; assay type: functional
[11] = tested on: Rattus norvegicus; assay: Anti-inflammatory activity Wistar rat assessed as reduction in TNF-alpha production at 25 mg/kg, ip pretreated 30 mins prior to carrageenan-induction and measured after 24 hrs post induction by immunoassay; assay type: functional, organism-based; method in brief: as §2
[12] = as §3, with “Cardiotoxicity” for “Renal toxicity”, “myocardium” for “kidney”; assay type: toxicity, organism-based; details: in vivo
[13] = tested on: Rattus norvegicus; assay: Anti-inflammatory activity Wistar rat assessed as reduction in IL-6 production at 25 mg/kg, ip pretreated 30 mins prior to carrageenan-induction and measured after 24 hrs post induction by immunoassay; assay type: functional, organism-based; method in brief: as §2
[14] = Hepatotoxicity in Wistar rat assessed as effect on liver at 2000 mg/kg, po administered as as single dose observed continuously during first 4 hrs followed by periodic monitoring for 24 hrs and subsequent observations at once or twice daily for 14 days by hematoxylin and eosin staining-based assay; assay type: toxicity, organism-based; details: in vivo
[15] = Acute toxicity in Wistar rat assessed as induction of sneezing at 300 to 2000 mg/kg, po administered as as single dose observed continuously during 1 to 4 hrs; assay type: organism-based; details: in vivo
Method in brief: (§4)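 Rats of either sex were used, per OECD guidelines, housed four per cage at 22–24 °C with standard food and water. They were fasted 4 h before and 2 h after dosing. Compounds were given as a single oral dose, with an untreated control group. Animals were watched continuously for the first 4 h, then periodically to 24 h, then once or twice daily for 14 days.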

[16] = tested on: Rattus norvegicus; assay: Analgesic activity in Wistar rat assessed as reduction in acetic acid-induced abnormal writhing administered intraperitoneally 30 mins after substance P injection followed by acetic acid induction after 30 mins; assay type: functional, organism-based; method in brief: as §2
[17] = Acute toxicity in Wistar rat assessed as induction of behavioural changes at 50 mg/kg, po administered as as single dose observed continuously during first 4 hrs followed by periodic monitoring for 24 hrs and subsequent observations at once or twice daily for 14 days; assay type: organism-based; details: in vivo; method in brief: as §4
[18] = Acute toxicity in Wistar rat assessed as induction of irritation at 300 to 2000 mg/kg, po administered as as single dose observed continuously during 1 to 4 hrs; assay type: organism-based; details: in vivo; method in brief: as §4
[19] = tested on: Rattus norvegicus; assay: Analgesic activity in Wistar rat assessed as reduction in acetic acid-induced abnormal writhing administered intraperitoneally 1 hr prior to acetic acid induction relative to control; assay type: functional; set-up: scale not given: the % may be the effect or the level left; method in brief: as §2
[20] = Acute toxicity in Wistar rat assessed as induction of itching at 300 to 2000 mg/kg, po administered as as single dose observed continuously during 1 to 4 hrs; assay type: organism-based; details: in vivo; method in brief: as §4
[21] = tested on: Rattus norvegicus; assay: Anti-inflammatory activity Wistar rat assessed as inhibition of carrageenan-induced paw edema at 25 to 50 mg/kg pretreated 30 mins prior to carrageenan-induction and measured after 0.5 to 24 hrs by plethysmography; assay type: functional, organism-based; details: TDE = time-dependent effect; method in brief: as §2
[22] = tested on: Erythrocyte; assay: Anti-inflammatory activity in human erythrocytes assessed as inhibition of hypotonicity-induced hemolysis at 100 ug/ml relative to control; assay type: functional
[23] = In-vitro anti-inflammatory activity assessed as inhibition of heat-induced albumin (unknown origin) denaturation at 100 ug/ml
[24] = tested on: Erythrocyte; assay: Anti-inflammatory activity in human erythrocytes assessed as inhibition of heat-induced hemolysis at 50 ug/ml relative to control; assay type: functional
[25] = Acute toxicity in Wistar rat assessed as induction of behavioural changes at 50 to 2000 mg/kg, po administered as as single dose observed continuously during first 4 hrs followed by periodic monitoring for 24 hrs and subsequent observations at once or twice daily for 14 days; details: in vivo
[26] = tested on: Erythrocyte; assay: Anti-inflammatory activity in human erythrocytes assessed as inhibition of heat-induced hemolysis at 25 ug/ml relative to control; assay type: functional
[27] = tested on: Erythrocyte; assay: Anti-inflammatory activity in human erythrocytes assessed as inhibition of heat-induced hemolysis at 10 ug/ml relative to control; assay type: functional
[28] = tested on: Erythrocyte; assay: Anti-inflammatory activity in human erythrocytes assessed as inhibition of hypotonicity-induced hemolysis at 10 ug/ml relative to control; assay type: functional
[29] = tested on: Rattus norvegicus; assay: Anti-inflammatory activity Wistar rat assessed as reduction in IL-1beta production at 25 mg/kg, ip pretreated 30 mins prior to carrageenan-induction and measured after 24 hrs post induction by immunoassay; assay type: functional, organism-based; method in brief: as §2
[30] = tested on: Erythrocyte; assay: Anti-inflammatory activity in human erythrocytes assessed as inhibition of hypotonicity-induced hemolysis at 25 ug/ml relative to control; assay type: functional

Row | SMILES | Activity [1] | IC50 [2] | IC50 [3] | Activity [4] | inhibition [5] | inhibition at 100 µg/mL [8] | inhibition at 50 µg/mL [10] | Activity [19] | inhibition at 100 µg/mL [22] | inhibition at 50 µg/mL [24] | inhibition at 25 µg/mL [26] | inhibition at 10 µg/mL [27] | inhibition at 10 µg/mL [28] | inhibition at 25 µg/mL [30] | also measured
1 | COc1ccccc1C1CC(c2cc3ccccc3oc2=O)=NN1C(C)=O (stereo not given) | Active | > 30 µM | 4.37 µM | Dose-dependent effect | Dose-dependent effect |  |  |  |  |  |  |  |  |  | 
2 | CC(=O)N1N=C(c2cc3ccccc3oc2=O)CC1c1ccc(Cl)cc1 (stereo not given) | Active |  |  | Dose-dependent effect | Dose-dependent effect |  |  |  |  |  |  |  |  |  | 
3 | COc1ccc(C2CC(c3cc4ccccc4oc3=O)=NN2C(C)=O)cc1 (stereo not given) | Active | 22.4 µM | 0.41 µM | Dose-dependent effect | Dose-dependent effect | 69% | 67% | 70.5% | 68% | 67% | 63% | 60% | 62% | 63% | IC50 [6]: 12 µM; inhibition (INH) [7]: 67.39%; Activity [9]: Non-Toxic; Activity [11]: Active; Activity [12]: Non-Toxic; Activity [13]: Active; Activity [14]: Non-Toxic; Activity [15]: Toxic; Activity [16]: inactive; Activity [17]: Non-Toxic; Activity [18]: Toxic; Activity [20]: Toxic; inhibition [21]: Tde; inhibition [23]: 70%; Activity [25]: Non-Toxic; Activity [29]: Active
4 | Cc1ccc(-c2ncc(Cl)cc2-c2ccc(S(C)(=O)=O)cc2)cn1 [ETORICOXIB] |  | > 30 µM | 0.23 µM |  |  | 76% | 66% | 57.6% | 69% | 78% | 73% | 65% | 52% | 62% | inhibition [7]: Active
